The test system of data set [1] is Mus musculus. The data set can be described thus: Anticonvulsant activity in CF1 mouse assessed as protection against maximal electroshock-induced seizures at 300 mg/kg, ip after 0.5 hrs. Further details: dose 300 mg/kg. Type of data set: functional, organism-based. The essentials:
(§1)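 Male CF-1 albino mice (18–25 g), dosed i.p. at 30, 100 or 300 mg/kg in 0.5% methyl cellulose/water or PEG 200 (0.01 ml/g); tested at intervals after dosing; protection = abolition of hind limb tonic extensor component of MES seizure; scored as protected/tested.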

The test system of data set [2] is Mus musculus. The data set can be described thus: Neurotoxicity in CF1 mouse at 30 mg/kg, ip after 0.5 hrs by rotarod test. Format: toxicity, organism-based. On the set-up: dose 30 mg/kg, route intraperitoneal. The settings on record: in vivo. The method in brief:
(§2)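 Rotorod neurotoxicity in male CF-1 mice (18–25 g) after i.p. compound in 0.5% methyl cellulose/water or PEG 200 at 30, 100 or 300 mg/kg; reported as number showing toxicity/number tested.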

Data set [3] concerns Mus musculus. The data set can be described thus: Anticonvulsant activity in CF1 mouse assessed as protection against subcutaneous metrazole-induced seizures at 100 mg/kg, ip after 4 hrs. Type of data set: functional, organism-based. On the set-up: dose 100 mg/kg.
Data set [4] concerns Mus musculus. The data set can be described thus: Anticonvulsant activity in CF1 mouse assessed as protection against maximal electroshock-induced seizures at 30 mg/kg, ip after 4 hrs. Format: functional, organism-based. Further details: dose 30 mg/kg. The method in brief:
as §1
(In the maximal electroshock model the usual endpoint is tonic extension of the hind limbs.)

For data set [5], the system named is Mus musculus. The data set can be described thus: Anticonvulsant activity in CF1 mouse assessed as protection against subcutaneous metrazole-induced seizures at 30 mg/kg, ip after 0.5 hrs. Type of data set: functional, organism-based. Further details: dose 30 mg/kg.
The test system of data set [6] is Mus musculus. The data set can be described thus: Neurotoxicity in CF1 mouse at 30 mg/kg, ip after 4 hrs by rotarod test. Further details: dose 30 mg/kg, route intraperitoneal. Format: toxicity, organism-based. To be noted: in vivo. The method in brief: as §2
Background: Falling from the rotarod earlier than controls is read as motor impairment.

Data set [7] relates to Mus musculus. The data set can be described thus: Anticonvulsant activity in CF1 mouse assessed as protection against maximal electroshock-induced seizures at 100 mg/kg, ip after 4 hrs. Format: functional, organism-based. Further details: dose 100 mg/kg. The method in brief: as §1
Data set [8] relates to Mus musculus. The experiment in a line: Anticonvulsant activity in CF1 mouse assessed as protection against subcutaneous metrazole-induced seizures at 30 mg/kg, ip after 4 hrs. Type of data set: functional, organism-based. On the set-up: dose 30 mg/kg.
In data set [9] the test system is Mus musculus. The data set can be described thus: Anticonvulsant activity in CF1 mouse assessed as protection against subcutaneous metrazole-induced seizures at 300 mg/kg, ip after 0.5 hrs. Format: functional, organism-based. On the set-up: dose 300 mg/kg.
The test system of data set [10] is Mus musculus. The data set can be described thus: Neurotoxicity in CF1 mouse at 300 mg/kg, ip after 0.5 hrs by rotarod test. The settings on record: in vivo. Type of data set: toxicity, organism-based. Further details: dose 300 mg/kg, route intraperitoneal. The method in brief:
as §2

Data set [11] concerns Mus musculus. The experiment in a line: Neurotoxicity in CF1 mouse at 300 mg/kg, ip after 4 hrs by rotarod test. To be noted: in vivo. Type of data set: toxicity, organism-based. On the set-up: dose 300 mg/kg, route intraperitoneal. The essentials: as §2
Data set [12] deals with Mus musculus. The data set can be described thus: Anticonvulsant activity in CF1 mouse assessed as protection against maximal electroshock-induced seizures at 30 mg/kg, ip after 0.5 hrs. Format: functional, organism-based. Further details: dose 30 mg/kg. The method in brief: as §1
Data set [13] relates to Mus musculus. The data set can be described thus: Anticonvulsant activity in CF1 mouse assessed as protection against subcutaneous metrazole-induced seizures at 300 mg/kg, ip after 4 hrs. Format: functional, organism-based. Further details: dose 300 mg/kg.
The test system of data set [14] is Mus musculus. The data set can be described thus: Anticonvulsant activity in CF1 mouse assessed as protection against maximal electroshock-induced seizures at 100 mg/kg, ip after 0.5 hrs. Format: functional, organism-based. On the set-up: dose 100 mg/kg. The essentials: as §1
Data set [15] relates to Mus musculus. The experiment in a line: Anticonvulsant activity in CF1 mouse assessed as protection against maximal electroshock-induced seizures at 300 mg/kg, ip after 4 hrs. Type of data set: functional, organism-based. On the set-up: dose 300 mg/kg. The essentials:
as §1

Data set [16] has as its system Mus musculus. The experiment in a line: Anticonvulsant activity in CF1 mouse assessed as protection against subcutaneous metrazole-induced seizures at 100 mg/kg, ip after 0.5 hrs. Format: functional, organism-based. Further details: dose 100 mg/kg.
The subject of data set [17] is Mus musculus. The data set can be described thus: Neurotoxicity in CF1 mouse at 100 mg/kg, ip after 4 hrs by rotarod test. Format: toxicity, organism-based. On the set-up: dose 100 mg/kg, route intraperitoneal. The settings on record: in vivo. The method in brief: as §2
Data set [18] has as its system Mus musculus. The data set can be described thus: Neurotoxicity in CF1 mouse at 100 mg/kg, ip after 0.5 hrs by rotarod test. Type of data set: toxicity, organism-based. On the set-up: dose 100 mg/kg, route intraperitoneal. To be noted: in vivo. The method in brief: as §2

SMILES strings stand for the structures. The source made the active and inactive calls. The rule behind the calls is not given here.

With `CCCOc1c(C(=O)N/N=C(\C)c2c[nH]c3ccccc23)sc(C(=O)N/N=C(\C)c2c[nH]c3ccccc23)c1OCCC`, the result with Mus musculus [1], with Mus musculus [3], in the data set with Mus musculus [4], in the data set on Mus musculus [5], in the data set on Mus musculus [7] and with Mus musculus [8] was inactive. The result in the data set on Mus musculus [9], in the data set with Mus musculus [12], in the data set with Mus musculus [13], in the data set on Mus musculus [14], in the data set on Mus musculus [15] and in the data set with Mus musculus [16] was inactive. Moreover, the Activity result in the data set with Mus musculus [2], in the data set on Mus musculus [6], in the data set with Mus musculus [10], in the data set on Mus musculus [11], in the data set on Mus musculus [17] and in the data set on Mus musculus [18] was “Non-toxic” each time.

For `CCCOc1c(C(=O)N/N=C(\C)c2ccccc2)sc(C(=O)N/N=C(\C)c2ccccc2)c1OCCC`, the outcome in the data set with Mus musculus [1], with Mus musculus [3], with Mus musculus [4], in the data set with Mus musculus [5], with Mus musculus [7] and in the data set with Mus musculus [8] was inactive. Also, the result in the data set on Mus musculus [9], in the data set on Mus musculus [12], with Mus musculus [13], in the data set with Mus musculus [14] and with Mus musculus [16] was inactive. Also, the Activity result with Mus musculus [2], with Mus musculus [6], in the data set with Mus musculus [10], with Mus musculus [11], in the data set on Mus musculus [17] and in the data set on Mus musculus [18] was “Non-toxic” each time.

Regarding `CCCOc1c(C(=O)NN=C2CCCC2)sc(C(=O)NN=C2CCCC2)c1OCCC`, the outcome in the data set with Mus musculus [1], in the data set with Mus musculus [3], in the data set with Mus musculus [4], with Mus musculus [5], with Mus musculus [7] and in the data set on Mus musculus [8] was inactive. Further, the result with Mus musculus [9], with Mus musculus [12], in the data set with Mus musculus [13], in the data set on Mus musculus [14] and with Mus musculus [16] was inactive. Moreover, the Activity entry in the data set on Mus musculus [2], in the data set with Mus musculus [6], in the data set with Mus musculus [10], in the data set on Mus musculus [11], in the data set with Mus musculus [17] and in the data set on Mus musculus [18] was “Non-toxic” each time.

Turning to `CCCOc1c(C(=O)N/N=C(\C)c2nccs2)sc(C(=O)N/N=C(\C)c2nccs2)c1OCCC`, the result with Mus musculus [1], in the data set with Mus musculus [3], with Mus musculus [4], with Mus musculus [5], in the data set with Mus musculus [7] and in the data set with Mus musculus [8] was inactive. For the same compound, the result in the data set with Mus musculus [9], with Mus musculus [12], in the data set with Mus musculus [13], in the data set on Mus musculus [15] and in the data set with Mus musculus [16] was inactive. The Activity entry in the data set on Mus musculus [2], with Mus musculus [6], in the data set on Mus musculus [10], in the data set on Mus musculus [11], with Mus musculus [17] and with Mus musculus [18] was “Non-toxic” in each case.

As for `CCCC/C=N/NC(=O)c1sc(C(=O)N/N=C/CCCC)c(OCCC)c1OCCC`, the outcome with Mus musculus [1], with Mus musculus [3], in the data set with Mus musculus [4], in the data set with Mus musculus [5], in the data set with Mus musculus [7] and with Mus musculus [8] was inactive. Moreover, the outcome in the data set with Mus musculus [9], in the data set with Mus musculus [12], with Mus musculus [13], in the data set on Mus musculus [14] and with Mus musculus [15] was inactive. Further, the Activity result was “Non-toxic” in the data set on Mus musculus [2]; “Non-toxic” in the data set on Mus musculus [6]; “Toxic” in the data set on Mus musculus [10]; “Non-toxic” in the data set on Mus musculus [11]; “Non-toxic” in the data set on Mus musculus [17]; “Toxic” in the data set with Mus musculus [18].

For the compound `CCCOc1c(C(=O)N/N=C(\C)c2cc3ccccc3oc2=O)sc(C(=O)N/N=C(\C)c2cc3ccccc3oc2=O)c1OCCC`, the outcome in the data set on Mus musculus [1], in the data set with Mus musculus [3], in the data set on Mus musculus [4], with Mus musculus [5], with Mus musculus [7] and in the data set on Mus musculus [8] was inactive. In addition, the outcome with Mus musculus [9], in the data set with Mus musculus [12], in the data set with Mus musculus [13], with Mus musculus [14] and with Mus musculus [16] was inactive. For the same compound, the Activity entry in the data set on Mus musculus [2] is on record as “Non-toxic”; with Mus musculus [6], “Non-toxic”; in the data set on Mus musculus [10], “Toxic”; in the data set on Mus musculus [11], “Toxic”; with Mus musculus [17] it was “Non-toxic”; with Mus musculus [18], “Toxic”.

For the compound `CCCOc1c(C(=O)N/N=C\c2ccc([N+](=O)[O-])o2)sc(C(=O)N/N=C/c2ccc([N+](=O)[O-])o2)c1OCCC`, the result with Mus musculus [1], with Mus musculus [3], in the data set with Mus musculus [4], in the data set on Mus musculus [5], in the data set with Mus musculus [7] and in the data set with Mus musculus [8] was inactive. The outcome in the data set with Mus musculus [9], in the data set with Mus musculus [12], in the data set with Mus musculus [13], in the data set on Mus musculus [14] and with Mus musculus [15] was inactive. The Activity result in the data set with Mus musculus [6] is given as “Non-toxic”; in the data set with Mus musculus [10], “Toxic”; in the data set with Mus musculus [11] it was “Toxic”; with Mus musculus [17], “Toxic”; in the data set on Mus musculus [18], “Toxic”.

On to `CCCOc1c(C(=O)N/N=C(/c2ccccc2)c2ccncc2)sc(C(=O)N/N=C(\c2ccccc2)c2ccncc2)c1OCCC`, for which the outcome in the data set with Mus musculus [1], in the data set on Mus musculus [3], in the data set with Mus musculus [4], in the data set with Mus musculus [5], in the data set on Mus musculus [7] and in the data set with Mus musculus [9] was inactive. Also, the outcome in the data set with Mus musculus [12], in the data set with Mus musculus [13], with Mus musculus [15] and in the data set with Mus musculus [16] was inactive. Moreover, the Activity entry in the data set on Mus musculus [2], in the data set on Mus musculus [6], in the data set with Mus musculus [10], in the data set with Mus musculus [11], with Mus musculus [17] and in the data set on Mus musculus [18] was “Non-toxic” each time.

Turning to `CCCOc1c(C(=O)N/N=C\c2cccs2)sc(C(=O)N/N=C/c2cccs2)c1OCCC`, the outcome in the data set with Mus musculus [1], with Mus musculus [3], in the data set with Mus musculus [4], in the data set on Mus musculus [5], in the data set with Mus musculus [7] and in the data set with Mus musculus [8] was inactive. Also, the outcome in the data set with Mus musculus [9], in the data set on Mus musculus [12], in the data set on Mus musculus [13], with Mus musculus [14] and in the data set on Mus musculus [15] was inactive. Further, the Activity result is recorded as “Non-toxic” in the data set with Mus musculus [2]; “Non-toxic” in the data set on Mus musculus [6]; “Toxic” with Mus musculus [10]; “Toxic” with Mus musculus [11]; “Non-toxic” with Mus musculus [17]; “Toxic” with Mus musculus [18].

Values taken from ChEMBL document CHEMBL1154150, “Synthesis and anticonvulsant activity of some new bishydrazones derived from 3,4-dipropyloxythiophene” (Eur J Med Chem, 2009).
